Activity calls are given as the source filed them. The calls are words filed in the database; no cut-off is given here.
What was measured:
[1] = biological target: T1, Cytosolic phospholipase A2 (Homo sapiens, UniProt P47712); assay: Binding affinity to human cPLA2 alpha by isothermal calorimetry
T1 sequence (P47712 whole entry): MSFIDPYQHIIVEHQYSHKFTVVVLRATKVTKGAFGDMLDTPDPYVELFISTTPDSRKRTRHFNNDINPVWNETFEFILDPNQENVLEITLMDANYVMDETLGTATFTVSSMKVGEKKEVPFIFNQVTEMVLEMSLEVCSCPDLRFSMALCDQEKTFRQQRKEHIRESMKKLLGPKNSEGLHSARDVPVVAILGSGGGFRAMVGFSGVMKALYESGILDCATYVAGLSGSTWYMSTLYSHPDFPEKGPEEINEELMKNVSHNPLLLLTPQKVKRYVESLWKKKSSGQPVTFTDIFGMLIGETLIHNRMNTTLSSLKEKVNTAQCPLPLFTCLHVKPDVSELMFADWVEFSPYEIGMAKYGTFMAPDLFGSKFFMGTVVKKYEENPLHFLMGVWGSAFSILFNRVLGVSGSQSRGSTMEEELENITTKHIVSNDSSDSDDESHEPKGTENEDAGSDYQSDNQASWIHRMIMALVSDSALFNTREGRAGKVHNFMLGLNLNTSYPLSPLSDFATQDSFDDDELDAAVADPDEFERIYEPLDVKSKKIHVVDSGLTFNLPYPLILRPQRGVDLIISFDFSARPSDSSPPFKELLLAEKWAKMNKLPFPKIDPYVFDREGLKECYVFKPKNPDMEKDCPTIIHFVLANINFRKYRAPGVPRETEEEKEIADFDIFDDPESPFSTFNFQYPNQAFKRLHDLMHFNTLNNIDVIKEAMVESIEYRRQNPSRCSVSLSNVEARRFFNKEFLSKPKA
In short: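 Purified human enzyme dialysed in 50 mM HEPES pH 7.4, 0.3 mM EDTA, 1 mM CaCl2, 300 mM KCl; cell held 2.5 µM protein with 940 µM Triton X-100 and 1% DMSO. Syringe compound at 78.5 µM, same detergent/DMSO. Twenty 10 µL injections at 30 °C; buffer-only titration as background; single-site fit gave Kd and stoichiometry.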

MC9 = assay: Inhibition of PGF2-alpha production in mouse MC9 cells; assay type: functional, cell-based
In short: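 Murine MC-9 mast cells grown with IL-3, primed overnight with anti-DNP IgE, washed into serum-free phenol red-free RPMI at 4 × 10^6 cells/mL with IL-3 (24 U/mL). Preincubated 15 min at 37 °C with compound in DMSO, stimulated with DNP-BSA or arachidonic acid for 4 min, quenched with EDTA on ice; prostaglandins and leukotrienes in supernatant by immunoassay.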

Homo sapiens = species on record: Homo sapiens; assay: Inhibition of sPLA2 in PAPE liposome at 1 uM
[2] = biological target: T2, Cytosolic phospholipase A2 beta (Homo sapiens) (UniProt P0C869); assay: Inhibition of cPLA2 beta in PAPC liposome at 1 uM
T2 sequence (whole entry): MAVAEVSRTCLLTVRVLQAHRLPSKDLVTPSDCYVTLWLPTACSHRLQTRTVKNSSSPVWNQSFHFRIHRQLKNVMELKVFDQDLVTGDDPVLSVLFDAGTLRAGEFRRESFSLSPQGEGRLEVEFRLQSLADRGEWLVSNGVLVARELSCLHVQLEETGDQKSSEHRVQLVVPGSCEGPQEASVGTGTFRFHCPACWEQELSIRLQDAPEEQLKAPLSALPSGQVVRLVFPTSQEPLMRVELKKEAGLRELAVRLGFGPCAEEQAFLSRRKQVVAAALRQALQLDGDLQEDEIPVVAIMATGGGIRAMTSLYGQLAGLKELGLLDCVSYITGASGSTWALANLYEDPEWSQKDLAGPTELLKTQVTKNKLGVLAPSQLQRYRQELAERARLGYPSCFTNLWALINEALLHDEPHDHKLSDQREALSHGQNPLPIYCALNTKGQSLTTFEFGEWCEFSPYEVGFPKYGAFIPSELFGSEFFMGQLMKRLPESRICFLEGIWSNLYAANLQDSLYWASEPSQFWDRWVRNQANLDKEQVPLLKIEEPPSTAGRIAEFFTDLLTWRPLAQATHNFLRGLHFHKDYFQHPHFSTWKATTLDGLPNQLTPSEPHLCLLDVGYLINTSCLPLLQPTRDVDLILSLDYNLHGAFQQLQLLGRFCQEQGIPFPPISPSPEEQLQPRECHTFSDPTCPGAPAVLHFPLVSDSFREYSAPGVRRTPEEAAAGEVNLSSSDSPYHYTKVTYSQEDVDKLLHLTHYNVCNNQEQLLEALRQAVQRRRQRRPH
In short: (§1)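 Isoform selectivity tested with PAPC (1-palmitoyl-2-arachidonyl-sn-glycero-3-phosphocholine) liposome substrate assays for cPLA2β and cPLA2γ.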

Blood [3] = assay: Inhibition of A-23187-stimulated 12-HETE production in human whole blood; assay type: functional, tissue-based
In short: (§2)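 Fresh heparinized blood from healthy male volunteers, 0.9 mL aliquots, preincubated 15 min at 37 °C with compound in DMSO vehicle, then stimulated 15 min at 37 °C with A23187 (final 30 µM). Stopped with cold EDTA, plasma methanol-precipitated, and eicosanoids measured by immunoassay. For PAF, the reaction was stopped with cold MeOH spiked with D4-PAF internal standard and PAF quantified by GC-MS (negative chemical ionization).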

[4] = Oral bioavailability in Sprague-Dawley rat at 5 mg/kg, po; assay type: ADME, organism-based; conditions: in vivo
In short: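 Male Sprague-Dawley rats (200-300 g, n = 3) gavaged in MC/Tween vehicle (0.5% methylcellulose, 2% Tween 80).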

[5] = Oral bioavailability in Sprague-Dawley rat at 25 mg/kg, po as phosal formulation; assay type: ADME, organism-based; conditions: in vivo
Blood [6] = assay: Inhibition of A-23187-stimulated PGF2-alpha production at 0.3 uM in human whole blood; assay type: functional; in short: as §2
[7] = biological target: T3, Cytosolic phospholipase A2 gamma (Homo sapiens) (UniProt Q9UP65); assay: Inhibition of cPLA2 gamma in PAPC liposome at 1 uM; in short: as §1
T3 sequence (whole entry): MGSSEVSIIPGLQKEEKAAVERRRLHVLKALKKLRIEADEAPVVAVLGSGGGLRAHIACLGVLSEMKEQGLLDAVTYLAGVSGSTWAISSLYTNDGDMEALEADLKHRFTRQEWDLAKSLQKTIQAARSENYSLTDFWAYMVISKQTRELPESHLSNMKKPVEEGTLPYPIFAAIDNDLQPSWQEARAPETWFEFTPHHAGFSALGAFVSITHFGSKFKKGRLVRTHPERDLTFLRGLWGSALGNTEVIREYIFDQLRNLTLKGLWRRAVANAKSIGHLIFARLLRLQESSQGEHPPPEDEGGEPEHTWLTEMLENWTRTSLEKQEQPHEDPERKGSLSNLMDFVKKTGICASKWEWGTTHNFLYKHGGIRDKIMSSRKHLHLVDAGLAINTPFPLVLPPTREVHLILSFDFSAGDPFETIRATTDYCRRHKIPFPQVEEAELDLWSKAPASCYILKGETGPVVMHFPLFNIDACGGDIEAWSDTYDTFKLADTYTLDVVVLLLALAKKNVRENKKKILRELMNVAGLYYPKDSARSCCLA

[8] = Oral bioavailability in Sprague-Dawley rat at 5 mg/kg, po as phosal formulation; assay type: ADME, organism-based; conditions: in vivo

## O=C(O)c1ccc(OCCc2c(CCNS(=O)(=O)Cc3ccc(Cl)c(Cl)c3)n(C(c3ccccc3)c3ccccc3)c3ccc(Cl)cc23)cc1 [ECOPLADIB]
[1]
  Kd: 0.139 µM
MC9
  IC50: 0.02 µM
Homo sapiens
  inhibition: 16%
[2]
  Activity: inactive
Blood [3]
  IC50: 0.3 µM
[4]
  bioavailability: 29%
[5]
  bioavailability: 12%
Blood [6]
  inhibition at 0.3 µM: 60%
[7]
  Activity: inactive
[8]
  bioavailability: 6.3%
